Assay results as given in ChEMBL document CHEMBL1795269, “Novel (E)-5-styryl-2,2'-bithiophene derivatives as ligands for β-amyloid plaques” (Eur J Med Chem, 2011).
Activity calls are given as the source filed them. The rule behind the calls is not given here.

What was measured:
[1] = Displacement of [125I]-TZDM from amyloid beta 1 to 42 after 2 hrs by gamma counting
Method in brief: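 Aβ1-42 aggregated at 0.25 mg/mL in pH 7.4 buffer (10 mM sodium phosphate, 1 mM EDTA), 37 °C for 42 h with shaking. Fibrils (28 nM final) mixed with [125I]TZDM and inhibitor (10^-5 to 10^-10 M in EtOH) in PBS (0.2 M, pH 7.4). Incubated 2 h at 37 °C; nonspecific binding taken with 100 nM TZDM. Bound and free separated by vacuum filtration through glass fibre filters, washed with cold PBS containing 10% ethanol, then counted; Ki reported.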

Mus musculus = species: Mus musculus; assay: Binding affinity to amyloid beta in APP/PS1 transgenic C57 mouse brain at 1 uM after 10 mins by fluorescence assay; format: tissue-based
Method in brief: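 Paraffin-embedded brain sections (10 μm) from APP/PS1 C57 transgenic mouse, deparaffinized through xylene and graded ethanol, then PBS (0.2 M, pH 7.4) 30 min. Sections incubated 10 min with compound (1 μM in 20% ethanol), washed with 50% ethanol and PBS. Confocal fluorescence read at excitation 405 nm, 505 nm long-pass. Plaques confirmed with thioflavin-S (1 μM) on adjacent sections.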

| Ki [1] | inhibition [1] | Activity (Mus musculus) | SMILES |
| --- | --- | --- | --- |
| 990 pM | Dose-dependent effect |  | Brc1ccc(/C=C/c2ccc(-c3cccs3)s2)cc1 |
| 360 pM | Dose-dependent effect | Active | CN(C)c1ccc(/C=C/c2ccc(-c3ccc(Br)s3)s2)cc1 |
| 510 pM | Dose-dependent effect |  | Brc1ccc(-c2ccc(/C=C/c3ccc(I)cc3)s2)s1 |
| 100 pM | Dose-dependent effect | Active | O=[N+]([O-])c1ccc(/C=C/c2ccc(-c3ccc(Br)s3)s2)cc1 |
| 1480 pM | Dose-dependent effect |  | COc1ccc(/C=C/c2ccc(-c3cccs3)s2)cc1 |
| 3600 pM | Dose-dependent effect |  | Oc1ccc(/C=C/c2ccc(-c3ccc(Br)s3)s2)cc1 |
| 950 pM | Dose-dependent effect |  | CC(C)(C)c1ccc(/C=C/c2ccc(-c3ccc(Br)s3)s2)cc1 |
| 1100 pM | Dose-dependent effect |  | Clc1ccc(/C=C/c2ccc(-c3ccc(I)s3)s2)cc1 |
| 560 pM | Dose-dependent effect |  | O=[N+]([O-])c1ccc(/C=C/c2ccc(-c3cccs3)s2)cc1 |
| 1020 pM | Dose-dependent effect |  | Clc1ccc(/C=C/c2ccc(-c3ccc(Br)s3)s2)cc1 |
| 1580 pM | Dose-dependent effect |  | CC(C)(C)c1ccc(/C=C/c2ccc(-c3ccc(I)s3)s2)cc1 |
| 1150 pM | Dose-dependent effect |  | Cc1ccc(/C=C/c2ccc(-c3cccs3)s2)cc1 |
| 730 pM | Dose-dependent effect | Active | CC(C)(C)c1ccc(/C=C/c2ccc(-c3cccs3)s2)cc1 |
| 4060 pM | Dose-dependent effect |  | Fc1ccc(/C=C/c2ccc(-c3cccs3)s2)cc1 |
| 740 pM | Dose-dependent effect |  | Clc1ccc(/C=C/c2ccc(-c3cccs3)s2)cc1 |
